In brackets after ≈: the same amount, converted by molar mass.
Experiments:
[1] = tested on: Bacillus subtilis; assay: Inhibition of N-terminal LgBiT-fused Bacillus subtilis NusB expressed in Escherichia coli BL21(DE3)pLysS interaction with C- terminal SmBiT-fused Bacillus subtilis NusE expressed in Escherichia coli BL21(DE3)pLysS at 100 uM preincubated for 10 mins followed by NusE addition and measured after 10 mins by nano-glo luciferase assay relative to control
Summary of the method: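 NusB and NusE were mixed 1:1 at 1 µM in PBS, with compound at 100 µM. The read-out was percent inhibition of the NusB-NusE interaction.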

[2] = tested on: Enterococcus faecium; assay: Antimicrobial activity against Enterococcus faecium ATCC 19433 incubated for 20 hrs by microdilution method; type: functional; settings: ATCC 19433, 20 h
Summary of the method: (§1)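 Broth microdilution MIC testing done following CLSI guidelines.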

[3] = tested on: Streptococcus pneumoniae; assay: Antimicrobial activity against Streptococcus pneumoniae ATCC 49619 incubated for 20 hrs by microdilution method; type: functional; settings: ATCC 49619, 20 h; summary of the method: as §1
[4] = tested on: Acinetobacter baumannii; assay: Antimicrobial activity against Acinetobacter baumannii ATCC 19606 incubated for 20 hrs by microdilution method; type: functional; settings: ATCC 19606 = CIP 70.34 = JCM 6841, 20 h; summary of the method: as §1
[5] = tested on: Pseudomonas aeruginosa; assay: Antimicrobial activity against Pseudomonas aeruginosa ATCC 27853 incubated for 20 hrs by microdilution method; type: functional; settings: ATCC 27853, 20 h; summary of the method: as §1
[6] = tested on: Staphylococcus aureus; assay: microbe, parasite or virus in culture; settings: ATCC 25923, 20 h
[7] = tested on: Staphylococcus aureus; assay: microbe, parasite or virus in culture; settings: ATCC 29213, 20 h
[8] = microbe, parasite or virus in culture; settings: Enterobacter cloacae, ATCC 13047, 20 h

Structure (SMILES) | inhibition [1] [%] | MIC [2] [µg/mL] | MIC [3] [µg/mL] | MIC [4] [µg/mL] | MIC [5] [µg/mL] | MIC [6] [µg/mL] | MIC [7] [µg/mL] | MIC [8] [µg/mL]
O=[N+]([O-])c1ccc(O)c(CNC2CCCCC2)c1 | 58.2 | > 256 | > 256 | > 256 | > 256 | > 256 | > 256 | > 256
O=[N+]([O-])c1ccc(O)c(/C=N/c2ccc(Cl)cc2)c1 | 50 | 256 (≈ 925 µM) | 64 (≈ 231 µM) | > 256 | > 256 | 8 (≈ 28.9 µM) | 32 (≈ 116 µM) | > 256
O=[N+]([O-])c1ccc(O)c(CNc2ccc(Cl)cc2)c1 | 53.6 | 32 (≈ 115 µM) | 16 (≈ 57.4 µM) | > 256 | 256 (≈ 919 µM) | 8 (≈ 28.7 µM) | 4 (≈ 14.4 µM) | 128 (≈ 459 µM)
O=[N+]([O-])c1ccc(O)c(/C=N/c2ccccc2C(F)(F)F)c1 | 53.1 | 256 (≈ 825 µM) | 32 (≈ 103 µM) | > 256 | > 256 | 8 (≈ 25.8 µM) | 16 (≈ 51.6 µM) | > 256
CC(C)(C)c1ccc(/N=C/c2cc([N+](=O)[O-])ccc2O)cc1 | 38.8 | > 256 | 128 (≈ 429 µM) | > 256 | > 256 | 4 (≈ 13.4 µM) | 32 (≈ 107 µM) | > 256
O=[N+]([O-])c1ccc(O)c(CNc2cccc(C(F)(F)F)c2)c1 | 61.7 | 16 (≈ 51.2 µM) | 16 (≈ 51.2 µM) | 64 (≈ 205 µM) | > 256 | 4 (≈ 12.8 µM) | 4 (≈ 12.8 µM) | 256 (≈ 820 µM)
CC(C)(C)c1cccc(/N=C/c2cc([N+](=O)[O-])ccc2O)c1 | 51.3 | > 256 | 256 (≈ 858 µM) | 128 (≈ 429 µM) | > 256 | 4 (≈ 13.4 µM) | 16 (≈ 53.6 µM) | > 256
O=[N+]([O-])c1ccc(O)c(/C=N/c2ccc(O)cc2)c1 | 89.1 | > 256 | 64 (≈ 248 µM) | > 256 | > 256 | 4 (≈ 15.5 µM) | 8 (≈ 31 µM) | > 256
O=[N+]([O-])c1ccc(O)c(CNc2cccc(O)c2)c1 | 66.7 | > 256 | 128 (≈ 492 µM) | > 256 | > 256 | 64 (≈ 246 µM) | 128 (≈ 492 µM) | > 256
O=[N+]([O-])c1ccc(O)c(/C=N/c2cccc3ccccc23)c1 | 43.4 | > 256 | 32 (≈ 109 µM) | 128 (≈ 438 µM) | > 256 | 4 (≈ 13.7 µM) | 16 (≈ 54.7 µM) | > 256
O=[N+]([O-])c1ccc(O)c(CNc2cccc3ccccc23)c1 | 47.4 | 16 (≈ 54.4 µM) | 16 (≈ 54.4 µM) | 256 (≈ 870 µM) | > 256 | 4 (≈ 13.6 µM) | 4 (≈ 13.6 µM) | > 256
C#Cc1cccc(/N=C/c2cc(CC#N)ccc2O)c1 | 49.9 | > 256 | > 256 | 64 (≈ 246 µM) | > 256 | 256 (≈ 983 µM) | > 256 | > 256
C#Cc1cccc(NCc2cc([N+](=O)[O-])ccc2OC)c1 | 56.1 | > 256 | > 256 | > 256 | > 256 | > 256 | > 256 | > 256
O=[N+]([O-])c1ccc(O)c(/C=N/c2ccccc2O)c1 | 57.7 | > 256 | 64 (≈ 248 µM) | 128 (≈ 496 µM) | > 256 | 4 (≈ 15.5 µM) | 16 (≈ 62 µM) | > 256
O=[N+]([O-])c1ccc(O)c(CNc2ccc(C(F)(F)F)cc2)c1 | 54.1 | 32 (≈ 102 µM) | 16 (≈ 51.2 µM) | 32 (≈ 102 µM) | > 256 | 8 (≈ 25.6 µM) | 8 (≈ 25.6 µM) | 256 (≈ 820 µM)
C#Cc1cccc(/N=C/c2cc(Cl)cc(Cl)c2O)c1 | 54.2 | 256 (≈ 882 µM) | 8 (≈ 27.6 µM) | 128 (≈ 441 µM) | > 256 | 32 (≈ 110 µM) | 64 (≈ 221 µM) | > 256
C#Cc1cccc(NCc2cccc([N+](=O)[O-])c2O)c1 | 64.5 | > 256 | 256 (≈ 954 µM) | > 256 | > 256 | 128 (≈ 477 µM) | 16 (≈ 59.6 µM) | > 256
O=[N+]([O-])c1ccc(O)c(/C=N/c2ccc(C(F)(F)F)cc2)c1 | 68.9 | 256 (≈ 825 µM) | 16 (≈ 51.6 µM) | 256 (≈ 825 µM) | > 256 | 8 (≈ 25.8 µM) | 16 (≈ 51.6 µM) | > 256
O=C(O)c1cccc(/N=C/c2cc([N+](=O)[O-])ccc2O)c1 | 78.5 | > 256 | 16 (≈ 55.9 µM) | 64 (≈ 224 µM) | > 256 | 4 (≈ 14 µM) | 16 (≈ 55.9 µM) | > 256
C#Cc1ccccc1/N=C/c1cc([N+](=O)[O-])ccc1O | 71.4 | > 256 | 32 (≈ 120 µM) | > 256 | > 256 | 4 (≈ 15 µM) | 16 (≈ 60.1 µM) | > 256
C#Cc1cccc(NCc2cc(CC#N)ccc2O)c1 | 44.7 | 32 (≈ 122 µM) | 8 (≈ 30.5 µM) | > 256 | > 256 | 64 (≈ 244 µM) | 32 (≈ 122 µM) | > 256
C#Cc1cccc(NCc2ccccc2O)c1 | 20.3 | > 256 | > 256 | > 256 | > 256 | > 256 | > 256 | > 256
CO[C@H]1/C=C/O[C@@]2(C)Oc3c(C)c(O)c4c(O)c(c(/C=N/N5CCN(C)CC5)c(O)c4c3C2=O)NC(=O)/C(C)=C\C=C\[C@H](C)[C@H](O)[C@@H](C)[C@@H](O)[C@@H](C)[C@H](OC(C)=O)[C@@H]1C [RIFAMPIN] |  | 2 (≈ 2.43 µM) | 0.0625 (≈ 0.0759 µM) | 4 (≈ 4.86 µM) | > 256 | 0.0125 (≈ 0.0152 µM) | 0.0125 (≈ 0.0152 µM) | > 256

Continued, values first:

inhibition [1] [%] | MIC [2] [µg/mL] | MIC [3] [µg/mL] | MIC [4] [µg/mL] | MIC [5] [µg/mL] | MIC [6] [µg/mL] | MIC [7] [µg/mL] | MIC [8] [µg/mL] | Structure (SMILES)
24.7 | > 256 | > 256 | 16 (≈ 63.9 µM) | > 256 | 256 (≈ 1020 µM) | 128 (≈ 511 µM) | > 256 | C#Cc1cccc(/N=C/c2cccc([N+](=O)[O-])c2)c1
47.7 | 16 (≈ 59.6 µM) | 8 (≈ 29.8 µM) | 128 (≈ 477 µM) | > 256 | 16 (≈ 59.6 µM) | 16 (≈ 59.6 µM) | > 256 | C#Cc1cccc(NCc2cc([N+](=O)[O-])ccc2O)c1
29.3 | > 256 | > 256 | 128 (≈ 509 µM) | > 256 | > 256 | > 256 | > 256 | C#Cc1cccc(/N=C/c2cc(OC)ccc2O)c1
87.7 | 256 (≈ 961 µM) | 256 (≈ 961 µM) | > 256 | 256 (≈ 961 µM) | 256 (≈ 961 µM) | 256 (≈ 961 µM) | > 256 | C#Cc1cccc(/N=C/c2cccc([N+](=O)[O-])c2O)c1
76.3 | 128 (≈ 481 µM) | 64 (≈ 240 µM) | > 256 | > 256 | 4 (≈ 15 µM) | 16 (≈ 60.1 µM) | > 256 | C#Cc1ccc(/N=C/c2cc([N+](=O)[O-])ccc2O)cc1
46.7 | > 256 | 128 (≈ 481 µM) | > 256 | > 256 | 64 (≈ 240 µM) | 256 (≈ 961 µM) | > 256 | C#Cc1cccc(/N=C/c2ccc([N+](=O)[O-])cc2O)c1
39.2 | > 256 | 32 (≈ 132 µM) | 256 (≈ 1060 µM) | > 256 | 4 (≈ 16.5 µM) | 16 (≈ 66.1 µM) | > 256 | O=[N+]([O-])c1ccc(O)c(/C=N/c2ccccc2)c1
40.4 | > 256 | > 256 | > 256 | > 256 | > 256 | > 256 | > 256 | C#Cc1cccc(/N=C/c2cc([N+](=O)[O-])ccc2OC)c1
48.2 | 32 (≈ 119 µM) | 16 (≈ 59.6 µM) | 64 (≈ 239 µM) | > 256 | 8 (≈ 29.8 µM) | 8 (≈ 29.8 µM) | > 256 | C#Cc1cccc(NCc2ccc([N+](=O)[O-])cc2O)c1
25.7 | > 256 | > 256 | > 256 | > 256 | 256 (≈ 1160 µM) | > 256 | > 256 | C#Cc1cccc(/N=C/c2ccccc2O)c1
61.3 | 256 (≈ 1040 µM) | 128 (≈ 520 µM) | > 256 | > 256 | 32 (≈ 130 µM) | 64 (≈ 260 µM) | > 256 | C#Cc1cccc(/N=C/c2cc(C#N)ccc2O)c1
28.1 | > 256 | 256 (≈ 1070 µM) | 256 (≈ 1070 µM) | 256 (≈ 1070 µM) | 256 (≈ 1070 µM) | > 256 | > 256 | C#Cc1cccc(/N=C/c2cc(F)ccc2O)c1
74.1 | > 256 | 128 (≈ 371 µM) | 256 (≈ 742 µM) | > 256 | 32 (≈ 92.7 µM) | 32 (≈ 92.7 µM) | > 256 | C#Cc1cccc(/N=C/c2cc([N+](=O)[O-])cc(Br)c2O)c1

Source: ChEMBL document CHEMBL4364256, “Design, synthesis and biological evaluation of antimicrobial diarylimine and -amine compounds targeting the interaction between the bacterial NusB and NusE proteins” (Eur J Med Chem, 2019)
